Only some compounds are listed: those with a hit (about 3.7% of all), similar ones and a draw of the others.
Cl transport mod – modulates chloride dependent transport by human KCC2; B-score of Tl+ flux slope (higher = more flux/activation; lower = inhibition) at 10 µM; 190,000 tested, 2.2% active; KCC2 cells, thallium flux FluoZin-2 fluorescence; Q9H2X9;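 active means thallium flux slope and its plate-corrected score both differing from the plate sample mean at a set confidence after two filtering rounds, in either direction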;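 further: slope of fluorescence scaled to starting intensity during 10 to 20 s after thallium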
ROMK mod – modulates human ROMK potassium channel activity; AID 1918; 130,000 tested, 2% active; P48048; Tet-inducible ROMK, thallium flux fluorescence; actives lie on both sides; B-score at 10 µM;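 active means signal ratio slope over the read window, or its plate-corrected B-score, at least 3 SD from the plate mean, either direction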;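 further: B-score of the F/F0 ratio slope over 7 to 12 s after thallium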
Target sequence (P48048 whole entry, looked up): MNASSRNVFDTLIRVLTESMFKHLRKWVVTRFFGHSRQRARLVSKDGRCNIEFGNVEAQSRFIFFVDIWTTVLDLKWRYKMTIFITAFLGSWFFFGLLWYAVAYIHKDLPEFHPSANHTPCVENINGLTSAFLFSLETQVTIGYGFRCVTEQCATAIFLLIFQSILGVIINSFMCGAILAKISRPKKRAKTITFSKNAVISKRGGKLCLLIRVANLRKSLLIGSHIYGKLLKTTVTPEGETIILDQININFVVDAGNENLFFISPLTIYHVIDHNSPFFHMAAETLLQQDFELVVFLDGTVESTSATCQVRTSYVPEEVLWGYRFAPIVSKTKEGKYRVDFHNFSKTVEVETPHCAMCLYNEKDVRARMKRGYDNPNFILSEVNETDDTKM
Arbovirus inh – arbovirus infection inhibition; arbovirus infection cell-based antiviral screen; inhibition, % at 10 µM; 200,000 tested, 0.37% active; in the data active means inhibition above about 30%
Mdm2 ligase inh – Mdm2 E3 ligase (human) inhibition | Q00987 | cell-based MDM2 ubiquitination luciferase reporter, 2 h; 0 = plate control, 100 = twice control, blank-subtracted | AID 1230 | 210,000 tested, 0.11% active | signal enhancement, % at 5 µM;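 active means signal enhancement of 30% or more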;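 further: luminescence tracks abundance of the self-degrading MDM2-luciferase fusion protein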
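test system = mammalian cells stably expressing self-ubiquitinating, self-degrading MDM2 E3–luciferase fusion | quantity = 2000 cells/well | incubation = cell settling 4 h, compound treatment 2 h, both 37 °C | signal = luminescence with SteadyLite reagent, 15 min at room temperature | evaluation = % enhancement relative to plate controls after blank subtraction | benchmarks = plate controls and plate blanks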
m-calpain inh – inhibitors of pig calpain II; purified calpain II, fluorogenic peptide substrate, 30 min; 220,000 tested, 0.37% active; inhibition, % at 16 µM; AID 1236;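 active means inhibition above about 50%, limit read from the data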
PKD1 inh – blocks activity of human protein kinase D1; inhibition, % (concentration not given with the values); Q15139; AID 797; 200,000 tested, 0.056% active; PKD1 kinase fluorescence polarization assay; in the data active means inhibition above about 50%
KCC2 secondary – KCC2 (human) modulation, secondary assay. shares compounds with Cl transport mod. HEK293-KCC2, thallium flux, FluoZin2 fluorescence; active compounds read high. normalised thallium flux (F/F0 slope) at 10 µM. 3,700 tested, 15% active. AID 1713;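 active means thallium flux slope above the same plate's solvent-only control mean plus 3 SD; inconclusive means the two replicate wells disagree; inactive means no significant difference from solvent-only control wells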
KCC2 bumet counter – bumetanide-insensitive thallium flux in KCC2 cells with ouabain, counter-screen | 3,700 tested, 49% active | shares compounds with Cl transport mod | normalized thallium flux at 10 µM | HEK293-KCC2 + bumetanide/ouabain, thallium flux FluoZin2; active compounds read high;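 active means thallium entry rate above the same plate's blocked-transporter control wells by more than 3 SD; inconclusive means the two repeat wells disagree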;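 further: raw slope of fluorescence over initial fluorescence between 10 and 20 s after thallium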
KCC2 sec2 – confirmation of human KCC2 transport modulators; shares compounds with Cl transport mod; HEK293-KCC2, thallium flux FluoZin2 fluorescence; actives lie on both sides; F/F0 rise rate, 10–20 s post-thallium; normalized thallium flux at 10 µM; 3,700 tested, 23% active; AID 1715;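 active means thallium flux slope more than 3 SD above or below the plate's solvent-only control mean, mostly below; inconclusive means the two repeat wells disagreed; inactive means no significant shift from solvent-only controls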;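 further: raw slope with 0.1% DMSO as baseline and bumetanide as block control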
HEK counter1 – parental HEK flux effect, counter-screen; shares compounds with Cl transport mod; HEK293 parental cells, thallium flux FluoZin2, ouabain; baseline-ratio fluorescence slope, 10–20 s after thallium; thallium flux rate (normalised fluorescence) at 10 µM; 3,700 tested, 46% active; AID 1716;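 active means thallium flux rate significantly above the same plate's solvent-only control wells, beyond their mean plus 3 SD; inconclusive means the two replicate wells gave conflicting results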
KCC2 ouabain – KCC2 (human) modulation, ouabain retest | shares compounds with Cl transport mod | HEK293-KCC2, thallium flux FluoZin2 fluorescence; bidirectional: low = inhibitor, high = activator | raw Tl+ flux slope (below DMSO = inhibition, above = activation) at 10 µM | 3,700 tested, 48% active | AID 1717;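 active means thallium flux slope beyond 3 SD from same-plate DMSO control mean in most replicates, usually higher, sometimes lower; inconclusive means repeat tests gave conflicting results; inactive means no significant difference from controls in most replicates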;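 further: slope of initial-normalized fluorescence between seconds 10 and 20 after thallium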
HEK counter2 – parental HEK flux effect, counter-screen 2; HEK293 parental, thallium flux FluoZin-2 fluorescence slope; thallium flux slope at 10 µM; 3,700 tested, 33% active; shares compounds with Cl transport mod;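 active means thallium flux slope above the same plate's solvent-control mean plus 3 SD in both duplicate wells; inconclusive means duplicate wells that disagreed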;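 further: run without ouabain in cells lacking the KCC2 cotransporter; slope of fluorescence scaled to its starting value between 10 and 20 s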
Numbers without * were called inactive; ? = inconclusive; . = not tested or not shown.

SMILES | Cl transport mod | ROMK mod | Arbovirus inh | Mdm2 ligase inh | m-calpain inh | PKD1 inh | KCC2 secondary | KCC2 bumet counter | KCC2 sec2 | HEK counter1 | KCC2 ouabain | HEK counter2
COCCNc1oc(-c2ccc(F)cc2)nc1C#N | -0.12 | 1.5 | 5 | -12 | . | -9 | . | . | . | . | . | .
CC(C)OP(=O)(c1ccc(N(C)C)cc1)C(O)c1ccccc1 (stereo unspecified) | -0.12 | -0.051 | 1 | -6 | -17 | -7 | . | . | . | . | . | .
N#C/C(=C(/O)c1cccc(F)c1)c1nc2ccccc2s1 | -3* | . | . | . | 35 | . | 0.0089 | 0.006 | ? | 0.0077 | 0.016* | 0.011
O=C1C(=O)N(CCN2CCOCC2)C(c2ccccn2)/C1=C(/O)c1ccccc1 (stereo unspecified) | . | -0.072 | -2 | -15 | 10 | -2 | . | . | . | . | . | .
Cc1cc(C)n2nc(-c3ccco3)nc2n1 | 0.099 | -0.36 | 6 | -4 | -325 | 7 | . | . | . | . | . | .
CCCCCN1C/C=C\C(c2ccc(OC)cc2)N(Cc2ccc(F)cc2)C(=O)C1 (stereo unspecified) | -2.5* | . | . | 18 | 6 | . | 0.0096 | 0.0049 | ? | 0.007 | 0.017* | 0.0099
CCn1c(C)nc2cc(C(=O)N/N=C/c3cccc(O)c3O)ccc21 | -2 | 0.94 | -4 | -9 | -1 | 5 | . | . | . | . | . | .
O=C(NCc1ccncc1)C(=O)Nc1nc(C23CC4CC(CC(C4)C2)C3)cs1 | 0.24 | . | 8 | -12 | -25 | 0 | . | . | . | . | . | .
CC1CCCCN1C(=O)CSc1nnc(Cc2ccccc2)n1C (stereo unspecified) | 3.2* | -0.00029 | 4 | 0 | -11 | 0 | 0.0055 | 0.0049 | 0.029 | 0.0076 | 0.018 | 0.011
CC1CC(C)CN(S(=O)(=O)c2ccc(C(=O)Nc3nnc(-c4cccs4)o3)cc2)C1 (stereo unspecified) | 12* | 0.86 | -19 | -13 | -431 | -2 | 0.0056 | 0.032* | 0.041* | 0.025* | 0.034* | 0.024*
CN(C(=S)NC(=O)C1(C)CC1(Cl)Cl)c1ccccc1 (stereo unspecified) | 5.1* | 0.38 | -2 | -16 | 13 | -1 | 0.022* | 0.026* | ? | 0.02* | 0.027* | 0.02*
O=C(c1ccc(Br)cc1)N(c1ccccn1)C1CCCCC1 | -0.47 | . | . | . | -4 | . | . | . | . | . | . | .
COc1ccc(C)cc1S(=O)(=O)N(C)CC(=O)NC1CCCCCC1 | -0.033 | -0.82 | -1 | -12 | 11 | -5 | . | . | . | . | . | .
CN(c1ccccc1C(=O)N1CCN(Cc2ccc3c(c2)OCO3)CC1)S(C)(=O)=O | 1.5 | -0.33 | 6 | -4 | -19 | -4 | . | . | . | . | . | .
O=C(OCn1ncc(Cl)c(Cl)c1=O)c1ccccc1Cl | -4.3* | . | -29 | 0 | -4 | 8 | 0.0085 | 0.0066 | 0.032 | ? | 0.015* | 0.011
S=c1[nH]nc(-c2cccc(Cl)c2)n1Cc1ccccc1 | 4* | -0.83 | -24 | 3 | -9 | 9 | 0.015* | 0.044* | 0.037 | ? | 0.038* | ?
O=C(Nc1cccc(-c2nnn(CC(=O)N3CCc4ccccc4C3)n2)c1)C1CCC1 | . | -0.34 | -5 | -9 | -46 | 1 | 0.017 | 0.0043 | ? | ? | 0.014* | 0.01
Cc1ccc(-c2ccc(S(=O)(=O)NCC3CCCO3)cc2)cc1 (stereo unspecified) | -4.9* | -0.65 | -9 | -6 | 4 | -8 | 0.0054 | 0.0041 | 0.026* | 0.0078 | ? | 0.011
Oc1cc2ccccc2cc1-c1n[nH]c(=S)n1Cc1ccco1 | 8.9* | -0.71 | 8 | -10 | -74 | 5 | 0.0092 | 0.023* | 0.03 | 0.013* | ? | 0.0098
O=[N+]([O-])c1cccc(/C=N/Nc2nc(NCc3ccccc3)nc(N3CCOCC3)n2)c1O | -1.6 | -0.53 | -35 | -16 | -229 | -9 | . | . | . | . | . | .
O=C(c1cnn2c(C(F)F)cc(-c3ccccc3)nc12)N1CCCCC1c1cccnc1 (stereo unspecified) | -0.36 | 0.47 | . | -17 | -8 | . | . | . | . | . | . | .
COc1ccc(/C=C2\SC(=N)N(c3nccs3)C2=O)cc1OC | 4.6* | . | -42 | -6 | 5 | 6 | 0.0066 | 0.032* | 0.033 | 0.022* | 0.029* | 0.019*
COc1ccc(-c2nc(C)c(C(C)=O)n2O)cc1[N+](=O)[O-] | 0.5 | -0.25 | 19 | -8 | -10 | 5 | . | . | . | . | . | .
O=C(Nc1ccccc1)c1cc2n(n1)C(C(F)(F)F)CC(C1CC1)N2 (stereo unspecified) | -0.63 | -0.15 | 5 | -96 | 15 | 1 | . | . | . | . | . | .
N#C/C(=C\c1ccc(Cl)cc1)c1nc(-c2ccco2)cs1 | 0.048 | 0.61 | -13 | 18 | 19 | -2 | . | . | . | . | . | .
SMILES | Cl transport mod | ROMK mod | Arbovirus inh | Mdm2 ligase inh | m-calpain inh | PKD1 inh | KCC2 secondary | KCC2 bumet counter | KCC2 sec2 | HEK counter1 | KCC2 ouabain | HEK counter2
COCCCn1c(SCc2nc3ccccc3c(=O)[nH]2)nc2ccccc2c1=O | 0.71 | 0.38 | -3 | -13 | -28 | -4 | . | . | . | . | . | .
Cc1ccc(C)c(Cn2nnc3c(=O)[nH]c(C(=O)NCc4ccco4)nc32)c1 | -5.7* | -0.066 | 13 | -9 | -14 | 6 | 0.005 | 0.005 | 0.023* | 0.0062* | 0.014* | ?
CCn1c(CSc2nc3ccccc3n2C)nc2ccccc21 | -4* | . | -2 | -4 | 2 | 3 | ? | 0.0038 | 0.022* | ? | 0.014* | 0.0095
Cc1ccc2oc(C(=O)Nc3c(C)n(C)n(-c4ccccc4)c3=O)c(C)c2c1 | . | . | . | . | . | -4 | . | . | . | . | . | .
O=c1c2cc(Br)ccc2[nH]c(=S)n1Cc1cccnc1 | 5.4* | . | 1 | -13 | -14 | -2 | ? | 0.025* | 0.034 | 0.014* | 0.029 | 0.012*
CCN(CC)CCn1c(=S)[nH]c2ccc(Cl)cc2c1=O | 25* | . | -6 | -13 | 13 | -10 | 0.01 | 0.017* | 0.038 | ? | 0.03* | 0.014
Nc1ccc(S(=O)(=O)NC2=NCCCCC2)cc1N | -0.18 | -0.42 | 3 | -5 | 11 | -8 | . | . | . | . | . | .

Screening data as filed in PubChem BioAssay.
